Test results published in ChEMBL document CHEMBL1156300, “Identification of pyridazino[4,5-b]indolizines as selective PDE4B inhibitors” (Bioorg Med Chem Lett, 2010).

Tests used:
[1] = molecular target: T1, 3',5'-cyclic-AMP phosphodiesterase 4B (Homo sapiens, UniProt Q07343); experiment: Displacement of [methyl-3H]rolipram from PDE4B3 expressed in CHO cells after 1 hr by scintillation counting; format: cell-based
[2] = molecular target: T2, 3',5'-cyclic-AMP phosphodiesterase 4D (Homo sapiens, UniProt Q08499); experiment: Displacement of [methyl-3H]rolipram from PDE4D4 expressed in CHO cells after 1 hr by scintillation counting; format: cell-based
T2 sequence (Q08499 whole entry): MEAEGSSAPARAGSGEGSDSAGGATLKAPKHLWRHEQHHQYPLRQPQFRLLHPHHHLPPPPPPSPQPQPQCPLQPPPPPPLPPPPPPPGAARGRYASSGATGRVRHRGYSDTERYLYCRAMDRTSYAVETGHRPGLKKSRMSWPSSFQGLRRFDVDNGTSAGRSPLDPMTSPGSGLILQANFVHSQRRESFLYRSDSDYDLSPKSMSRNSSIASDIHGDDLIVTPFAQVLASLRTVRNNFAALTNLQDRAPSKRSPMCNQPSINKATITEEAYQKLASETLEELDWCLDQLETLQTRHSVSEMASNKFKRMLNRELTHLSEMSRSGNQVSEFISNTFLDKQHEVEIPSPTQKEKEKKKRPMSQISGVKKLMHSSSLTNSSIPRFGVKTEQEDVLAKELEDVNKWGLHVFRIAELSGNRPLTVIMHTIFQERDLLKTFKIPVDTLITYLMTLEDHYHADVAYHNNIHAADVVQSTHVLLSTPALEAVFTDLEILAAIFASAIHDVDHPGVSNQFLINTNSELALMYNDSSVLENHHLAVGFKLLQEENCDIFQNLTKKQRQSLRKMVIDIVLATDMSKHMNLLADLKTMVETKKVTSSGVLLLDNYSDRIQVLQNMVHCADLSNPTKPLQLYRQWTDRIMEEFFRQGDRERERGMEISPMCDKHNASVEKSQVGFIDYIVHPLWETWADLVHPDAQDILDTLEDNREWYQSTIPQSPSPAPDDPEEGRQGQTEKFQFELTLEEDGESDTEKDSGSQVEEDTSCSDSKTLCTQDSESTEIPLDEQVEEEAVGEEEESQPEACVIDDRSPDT

[3] = Selectivity ratio Ki for PDE4D4 to Ki for PDE4B3
Summary of the method: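 Ki ratio, PDE4D over PDE4B, from [3H]-rolipram displacement in CHO lysates expressing PDE4D4 or PDE4B3 (2.5 nM radioligand, 30 °C for 1 h, Cheng–Prusoff Ki).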

[4] = molecular target: T1, 3',5'-cyclic-AMP phosphodiesterase 4B; experiment: Inhibition of PDE4B3 expressed in CHO cells assessed as isoproterenol-induced [125I]cAMP accumulation after 15 mins by scintillation counting; format: cell-based
[5] = molecular target: T2, 3',5'-cyclic-AMP phosphodiesterase 4D; experiment: Inhibition of PDE4D4 expressed in CHO cells assessed as isoproterenol-induced [125I]cAMP accumulation after 15 mins by scintillation counting; format: cell-based
[6] = Inhibition of PDE1
[7] = Inhibition of PDE2
[8] = Inhibition of PDE3
[9] = Inhibition of PDE5
[10] = Inhibition of PDE6
[11] = Selectivity ratio of IC50 for PDE4A to IC50 for PDE4B3
[12] = Selectivity ratio of IC50 for PDE4C to IC50 for PDE4B3
[13] = molecular target: Voltage-gated inwardly rectifying potassium channel KCNH2 (Homo sapiens, UniProt Q12809); experiment: Inhibition of human ERG
Chain of Voltage-gated inwardly rectifying potassium channel KCNH2 (Q12809 whole entry): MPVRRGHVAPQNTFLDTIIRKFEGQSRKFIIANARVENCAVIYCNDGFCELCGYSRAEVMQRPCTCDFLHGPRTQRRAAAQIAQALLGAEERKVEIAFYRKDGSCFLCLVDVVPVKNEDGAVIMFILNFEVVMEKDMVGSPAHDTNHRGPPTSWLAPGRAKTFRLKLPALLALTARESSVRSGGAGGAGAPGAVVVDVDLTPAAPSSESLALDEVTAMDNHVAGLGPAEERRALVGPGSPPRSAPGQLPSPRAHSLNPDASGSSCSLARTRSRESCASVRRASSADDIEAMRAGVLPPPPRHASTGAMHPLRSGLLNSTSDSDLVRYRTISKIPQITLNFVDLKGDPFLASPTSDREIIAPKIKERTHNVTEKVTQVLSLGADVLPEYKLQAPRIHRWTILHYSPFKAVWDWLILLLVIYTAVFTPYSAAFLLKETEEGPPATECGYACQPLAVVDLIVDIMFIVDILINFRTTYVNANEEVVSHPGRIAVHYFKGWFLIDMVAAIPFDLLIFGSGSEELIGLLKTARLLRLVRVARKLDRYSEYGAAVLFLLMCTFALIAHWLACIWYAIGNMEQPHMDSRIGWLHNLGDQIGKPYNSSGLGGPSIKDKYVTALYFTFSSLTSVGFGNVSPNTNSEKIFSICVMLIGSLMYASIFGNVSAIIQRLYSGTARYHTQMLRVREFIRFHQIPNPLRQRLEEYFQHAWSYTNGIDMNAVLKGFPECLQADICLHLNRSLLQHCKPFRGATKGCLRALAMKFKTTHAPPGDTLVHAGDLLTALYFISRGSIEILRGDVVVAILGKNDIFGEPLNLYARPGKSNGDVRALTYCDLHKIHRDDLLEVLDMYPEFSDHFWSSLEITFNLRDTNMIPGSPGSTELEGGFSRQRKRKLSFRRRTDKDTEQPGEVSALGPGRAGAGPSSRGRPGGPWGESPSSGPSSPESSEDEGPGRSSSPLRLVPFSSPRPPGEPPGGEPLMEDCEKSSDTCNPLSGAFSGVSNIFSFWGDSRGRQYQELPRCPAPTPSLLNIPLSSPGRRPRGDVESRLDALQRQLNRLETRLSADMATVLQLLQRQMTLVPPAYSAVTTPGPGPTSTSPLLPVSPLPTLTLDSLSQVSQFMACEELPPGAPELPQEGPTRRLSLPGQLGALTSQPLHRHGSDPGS

T1 sequence (Q07343 whole entry): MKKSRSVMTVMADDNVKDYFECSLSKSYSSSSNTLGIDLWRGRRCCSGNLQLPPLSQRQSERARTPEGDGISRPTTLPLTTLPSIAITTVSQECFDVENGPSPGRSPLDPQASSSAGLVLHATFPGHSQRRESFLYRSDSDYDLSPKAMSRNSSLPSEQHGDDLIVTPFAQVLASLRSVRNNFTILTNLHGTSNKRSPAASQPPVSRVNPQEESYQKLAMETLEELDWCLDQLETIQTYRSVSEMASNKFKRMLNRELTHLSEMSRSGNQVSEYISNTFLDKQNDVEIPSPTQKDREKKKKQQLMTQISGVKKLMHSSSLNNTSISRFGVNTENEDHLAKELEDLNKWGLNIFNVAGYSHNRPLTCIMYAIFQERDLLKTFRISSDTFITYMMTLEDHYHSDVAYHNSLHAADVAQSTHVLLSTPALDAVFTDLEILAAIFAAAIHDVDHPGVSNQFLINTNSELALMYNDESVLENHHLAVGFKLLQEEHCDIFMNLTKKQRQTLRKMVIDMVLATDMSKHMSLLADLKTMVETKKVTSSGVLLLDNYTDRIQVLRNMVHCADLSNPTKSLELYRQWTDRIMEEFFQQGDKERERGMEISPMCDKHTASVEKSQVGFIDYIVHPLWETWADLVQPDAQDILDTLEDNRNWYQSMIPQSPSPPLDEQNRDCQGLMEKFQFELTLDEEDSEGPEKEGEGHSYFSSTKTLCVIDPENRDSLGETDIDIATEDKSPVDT

Ki [1] [nM] | Ki [2] [µM] | Ratio Ki [3] | SMILES | further results
1000 | > 100 | > 100 | Cc1cc2c(NCCCN3CCN(C(=O)c4ncccn4)CC3)nnc(-c3cccc([N+](=O)[O-])c3)c2n1C | –
1030 | 3.35 | 3 | N#Cc1cccc(-c2nnc(NCCCN3CCN(c4ncccn4)CC3)c3cc4ccccn4c23)c1 | –
210 | 2.4 | 11 | O=[N+]([O-])c1cccc(-c2nnc(NCCCN3CCN(c4ncccn4)CC3)c3cc4ccccn4c23)c1 | –
41 | 8.37 | 205 | O=C(c1cnccn1)N1CCN(CCCNc2nnc(-c3ccccc3)c3c2cc2ccccn23)CC1 | IC50 [4]: 6.7 µM; IC50 [5]: > 100 µM
5200 | 65 | 12 | Cn1cccc1C(=O)N1CCN(CCCNc2nnc(-c3cccc(F)c3)c3c2cc2ccccn23)CC1 | –
241 | 18 | 75 | O=C(c1ccccn1)N1CCN(CCCNc2nnc(-c3cccc(F)c3)c3c2cc2ccccn23)CC1 | –
238 | 11.5 | 48 | Cc1cc2c(NCCCN3CCN(C(=O)c4ccccn4)CC3)nnc(-c3cccc([N+](=O)[O-])c3)c2n1C | –
2600 | 59 | 23 | c1ccc(-c2nnc(NCCCN3CCN(c4ncccn4)CC3)c3cc4ccccn4c23)cc1 | IC50 [4]: 13.2 µM; IC50 [5]: > 100 µM
14000 | 61 | 4 | O=C(C1CCCC1)N1CCN(CCCNc2nnc(-c3cccc(F)c3)c3c2cc2ccccn23)CC1 | –
4440 | 51.2 | 12 | Cc1cc2c(NCCCN3CCN(C(=O)c4ccnnc4)CC3)nnc(-c3cccc([N+](=O)[O-])c3)c2n1C | –
4300 | 54.4 | 13 | Cc1cccc(-c2nnc(NCCCN3CCN(c4ncccn4)CC3)c3cc4ccccn4c23)c1 | –
1900 | > 100 | > 53 | CC(=O)N1CCN(CCCNc2nnc(-c3cccc(F)c3)c3c2cc2ccccn23)CC1 | –
2700 | 83 | 29 | Fc1cccc(-c2nnc(NCCCN3CCN(c4ncccn4)CC3)c3cc4ccccn4c23)c1 | –
2010 | 14.2 | 7 | Clc1cccc(-c2nnc(NCCCN3CCN(c4ncccn4)CC3)c3cc4ccccn4c23)c1 | –
1440 | 17.5 | 12 | Brc1cccc(-c2nnc(NCCCN3CCN(c4ncccn4)CC3)c3cc4ccccn4c23)c1 | –
4900 | > 100 | > 20 | CCC(=O)N1CCN(CCCNc2nnc(-c3cccc(F)c3)c3c2cc2ccccn23)CC1 | –
413 | 19 | 46 | O=C(c1cccnc1)N1CCN(CCCNc2nnc(-c3cccc(F)c3)c3c2cc2ccccn23)CC1 | –
77 | 4.44 | 58 | Cc1cc2c(NCCCN3CCN(C(=O)c4cnccn4)CC3)nnc(-c3cccc([N+](=O)[O-])c3)c2n1C | –
432 | 15.3 | 35 | Cc1cc2c(NCCCN3CCN(C(=O)c4cccnc4)CC3)nnc(-c3cccc([N+](=O)[O-])c3)c2n1C | –
2700 | 22.2 | 8 | O=C(c1ccccc1)N1CCN(CCCNc2nnc(-c3cccc(F)c3)c3c2cc2ccccn23)CC1 | –
5.6 | 0.147 | 26 | O=C(c1cnccn1)N1CCN(CCCNc2nnc(-c3cccc([N+](=O)[O-])c3)c3c2cc2ccccn23)CC1 | IC50 [4]: 0.389 µM; IC50 [5]: 4.9 µM; IC50 [6]: > 10 µM; IC50 [7]: > 10 µM; IC50 [8]: > 10 µM; IC50 [9]: > 10 µM; IC50 [10]: > 10 µM; Ratio IC50 [11]: > 5; Ratio IC50 [12]: > 5; inhibition (INH) [13]: Active
5080 | > 100 | > 20 | Cc1cc2c(NCCCN3CCN(C(=O)c4ccno4)CC3)nnc(-c3cccc([N+](=O)[O-])c3)c2n1C | –
977 | 48.6 | 50 | Cc1cc2c(NCCCN3CCN(C(=O)c4csnn4)CC3)nnc(-c3cccc([N+](=O)[O-])c3)c2n1C | –
52200 | > 100 | > 2 | Cc1cc2c(NCCCN3CCN(C(=O)c4ccncc4)CC3)nnc(-c3cccc([N+](=O)[O-])c3)c2n1C | –
222 | 12.7 | 57 | Cc1cc2c(NCCCN3CCN(C(=O)c4cncs4)CC3)nnc(-c3cccc([N+](=O)[O-])c3)c2n1C | –
